Compounds with a hit are over-represented: about 2.6% of the library has one in this group of screens.
ASAP1 inh: ASAP1 ArfGAP inhibition | Q9ULH1 | ASAP1-stimulated ARF1 GTP hydrolysis, GDP FP detection | inhibition, % at 16.5 µM | 360,000 compounds, 0.19% hits | AID 624377; in the data active = inhibition above about 25%
Target sequence (Q9ULH1 325-724 limits assumed): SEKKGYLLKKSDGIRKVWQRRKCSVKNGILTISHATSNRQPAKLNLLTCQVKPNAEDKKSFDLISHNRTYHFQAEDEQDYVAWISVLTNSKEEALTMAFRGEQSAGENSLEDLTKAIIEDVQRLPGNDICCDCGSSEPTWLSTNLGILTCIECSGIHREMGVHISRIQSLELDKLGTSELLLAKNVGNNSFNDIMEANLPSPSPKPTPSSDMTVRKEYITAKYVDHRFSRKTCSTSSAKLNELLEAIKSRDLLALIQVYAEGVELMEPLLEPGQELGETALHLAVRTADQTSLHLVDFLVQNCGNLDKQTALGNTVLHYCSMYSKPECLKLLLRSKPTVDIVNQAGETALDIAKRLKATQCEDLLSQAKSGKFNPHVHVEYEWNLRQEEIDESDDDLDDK
SMARCA2 activ: increases SMARCA2 function in MMTV reporter cells. 370,000 compounds, 1% hits. MG213 cells, MMTV-luciferase reporter, dexamethasone, overnight. AID 652017. activation, % at 9.1 µM; in the data active = activation above about 7.8%
esBAF inh: SWI/SNF esBAF complex inhibition. mouse ES cells, Bmi1-luciferase knock-in reporter, 24 h; 100% = twice the neutral-well signal. reporter increase, % at 12.5 µM. 350,000 compounds, 2% hits; in the data active = activation above about 40%; inconclusive = no clear call, values can overlap the other calls;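 also: a rise in the Bmi1 reporter signal indicates esBAF inhibition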
ARFGAP1 inh: inhibits rat ARF GTPase activating protein 1; Q62848; Arfgap1-stimulated ARF1 GTP hydrolysis, GDP FP detection; inhibition, % at 16.5 µM; 360,000 compounds, 0.26% hits; AID 651572;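 active = inhibition above a per-plate limit, mean inhibition of low control wells plus 3 SD, cut at about 25% in these data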
Target sequence (Q62848 1-136 limits assumed): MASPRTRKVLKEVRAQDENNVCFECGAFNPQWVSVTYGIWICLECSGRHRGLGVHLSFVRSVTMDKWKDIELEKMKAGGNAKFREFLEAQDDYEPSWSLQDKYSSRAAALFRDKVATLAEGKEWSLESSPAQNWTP
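system = rat Arfgap1 catalytic domain, aa 1-136 | technique = FP, GDP Alexa 633 tracer displaced from anti-GDP antibody, 620/688 nm | compound = one concentration, 16.5 µM, DMSO 1.26% | medium = HEPES-based buffer, pH 7.5 | timing = compound-enzyme preincubation 20 min, reaction 120 min, detection 60 min, 25 °C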
A number is an active result; . = inactive; ? = inconclusive; / = no result given.

SMILES | ASAP1 inh | SMARCA2 activ | esBAF inh | ARFGAP1 inh
OCCc1ccc(NCCc2cccs2)cc1 | . | . | 54 | .
O=C(NC(=O)c1csnn1)Nc1ccccc1Cl | . | . | 50.0 | .
COC(=O)c1ccc(Sc2nnnn2-c2ccccc2)c([N+](=O)[O-])c1 | . | . | 45.9 | .
CC(C)n1nnnc1C1c2ccccc2C(=O)N1CCc1c[nH]c2ccccc12 (configuration not stated) | . | . | / | .
C=CCSc1n[nH]c(-c2ccccc2)n1 | . | . | 53.5 | .
COc1ccc(Nc2nc(-c3sc(C)nc3C)cs2)c(OC)c1 | . | . | . | .
CC(C)C#Cc1cnc2c(c1)C(=O)N([C@H](C)CO)C[C@@H](C)[C@@H](CN(C)S(=O)(=O)c1cn(C)cn1)O2 | / | / | . | /
CCOC(=O)c1cc2ccc3ccccc3c2s1 | . | . | 75 | .
CCOC(=O)c1ccc2[nH]c3c(c2c1)CCCC3O (configuration not stated) | . | . | / | .
COc1ccc(OC)c(CNc2ccc3c(c2)CCC3)c1 | . | . | 46 | .
O=C(Nc1ccon1)c1sc2cc(Cl)ccc2c1Cl | . | . | 47.3 | .
C=C1C2(C(=O)Nc3ccc(SC(F)F)cc3)CCC(C2)C1(C)C (configuration not stated) | . | . | . | .
CC(C)OC(=O)CC(=O)CSc1nc2c(cc1C#N)CCCCC2 | . | . | / | .
COc1ccc(C)cc1S(=O)(=O)Nc1cccc(-c2ccc(N3CCCCCC3)nn2)c1 | . | . | ? | .
CCOC(=O)c1cc2c(s1)-c1ccccc1CC2 | . | . | 57 | .
C[C@H](NC(=O)[C@@H]1N[C@@H]2c3ccc(-c4cncnc4)c(=O)n3C[C@@H]2[C@H]1CO)c1ccccc1 | / | / | . | /
O=C(c1cc2ccccc2oc1=O)N1CCN(c2ncccn2)CC1 | / | / | 70 | /
COc1ccc(NC(=O)CSc2ccccc2)c(OC)c1 | . | . | 55.6 | .
O=C(N/N=C/c1ccnc2ccccc12)c1ccccc1O | . | . | 54.7 | .
O=C(Nc1cccc(Cl)c1)c1ccc2ncsc2c1 | . | . | 48 | .
O=C(Nc1ccc(Cl)cc1)c1ccc2nsnc2c1 | . | . | 109 | .
CN(C)C(=O)C[C@H]1CC[C@@H](NC(=O)NC2CCCCC2)[C@@H](CO)O1 | / | / | . | /
C[C@H]1CN([C@@H](C)CO)C(=O)Cc2cc(NC(=O)Nc3ccc(C(F)(F)F)cc3)ccc2O[C@H]1CN(C)Cc1ccccc1 | / | / | . | /
COc1ccc(NC(=O)Nc2ccc3c(c2)C(=O)N([C@@H](C)CO)C[C@H](C)[C@H](CN(C)S(=O)(=O)c2ccc(F)cc2)O3)cc1 | / | / | . | /
COc1ccc(CCn2c(C)cc(C(=O)COC(=O)c3ccc(O)cc3O)c2C)cc1 | . | . | / | .
SMILES | ASAP1 inh | SMARCA2 activ | esBAF inh | ARFGAP1 inh
Cc1ccc(NC(=O)CCOc2ccccc2)cc1 | . | . | 56 | .
C[C@H](CO)N1C[C@H](C)[C@H](CN(C)S(C)(=O)=O)Oc2ccc(NS(=O)(=O)c3ccc(F)cc3)cc2C1=O | / | / | . | /
COCC(=O)Nc1ccc2c(c1)[C@@H]1C[C@@H](CC(=O)N[C@H](C)c3ccccc3)O[C@H](CO)[C@@H]1O2 | / | / | . | /
Cc1occc1C(=O)N/N=C/c1c[nH]c2ccccc12 | / | / | 50 | /
Nc1ccc(-c2nc3ncccc3o2)c(Cl)c1 | . | . | ? | .
C[C@H]1CN([C@@H](C)CO)C(=O)c2cc(NS(=O)(=O)c3ccc(F)cc3)ccc2O[C@H]1CN(C)Cc1ccc(C(F)(F)F)cc1 | / | / | . | /
CCCN1C(=O)c2ccc(C(=O)Nc3nccs3)cc2C1=O | . | . | 43 | .
O=C(Nc1ccc(C2=NCCN2)cc1)c1ccc(C(=O)Nc2ccc(C3=NCCN3)cc2)c([N+](=O)[O-])c1 | . | . | / | 27
Cc1occc1C(=O)N/N=C/c1ccc(N(C)C)cc1 | . | . | . | .
COc1ccc(/C(O)=C2\C(=O)C(=O)N(CCN(C)C)C2c2cccc(OC)c2OC)cc1 (configuration not stated) | . | 9.6 | . | .
CC(C)(C)n1cnc2cc(NCc3ccc(Br)cc3)ccc21 | . | . | . | .
CCN1[C@@H]2Cn3c(ccc(-c4ccc(F)cc4)c3=O)[C@H]1[C@@H](C(=O)Nc1nccs1)[C@@H]2CO | / | / | . | /
CCn1c(C)csc1=NC(=O)c1ccccc1 | . | . | . | .
COc1ccc(CNC(=O)CNC(=O)N2CC(=O)Nc3ccccc32)cc1 | . | . | . | .
C[C@@H]1CN([C@H](C)CO)S(=O)(=O)c2ccc(-c3ccc(C(=O)N(C)C)cc3)cc2O[C@H]1CN(C)C(=O)C1CCC1 | / | / | . | /
O=C(CCSc1ccc(Cl)cc1)N1CCOCC1 | . | . | 42.0 | .
COc1ccc(NC(=O)N(C)C[C@@H]2Oc3ccc(NC(=O)Nc4ccc5c(c4)OCO5)cc3C(=O)N([C@@H](C)CO)C[C@H]2C)cc1 | / | / | . | /
Oc1ccc(-c2cc(-c3ccc(O)cc3)nc(-c3ccccc3)n2)cc1 | . | . | . | .
CC(=O)Nc1sc(C)c(C)c1C(=O)OCCOc1ccccc1 | . | . | 55 | .
CCNC(=O)C[C@@H]1CC[C@H]2[C@@H](COc3ccc(NC(=O)c4cccc(OC)c4)cc3C(=O)N2C)O1 | / | / | . | /
COC(=O)c1ccc(N2CCN(c3ccccc3)CC2)nc1 | . | . | 50 | .
CNc1cc(-c2ccc(OC)nc2)ncn1 | . | . | 50.4 | .
CCC(=O)N1[C@@H]2Cn3c(ccc(-c4cccnc4)c3=O)[C@H]1[C@@H](C(=O)NC1CCC1)[C@@H]2CO | / | / | . | /
CC(C)c1ccc(-c2nn(-c3ccccc3)cc2C2C(C#N)=C(N)OC3=C2C(=O)CC(C)(C)C3)cc1 (configuration not stated) | . | . | 52 | .
CNC[C@@H]1Oc2c(NC(=O)c3ccncc3)cccc2C(=O)N([C@H](C)CO)C[C@H]1C | / | / | . | /
SMILES | ASAP1 inh | SMARCA2 activ | esBAF inh | ARFGAP1 inh
CCOC(=O)CC(=O)CSc1nc(CC)c(C)cc1C#N | . | . | / | .
Oc1ccc(/C=N/NC(=S)NC2CC3CCC2C3)cc1 (configuration not stated) | . | . | 46.7 | .
CCC1CCCCN1CCCNC(=O)c1ccc2nc(N3CCC(C)CC3)sc2c1 (configuration not stated) | . | . | 58 | .
Cc1nn(-c2ccccc2)c(C)c1-c1cc(C(=O)N/N=C/c2ccc(O)cc2)[nH]n1 | . | . | / | .
NC(=O)N/N=C\c1cc(Br)ccc1O | . | . | / | .
COc1cccc(-c2csc(NC(=O)C3CC3)n2)c1 | . | . | 61.1 | .
COc1ccc(S(=O)(=O)N(C)C[C@@H]2Oc3ccc(NS(=O)(=O)c4cn(C)cn4)cc3CC(=O)N([C@H](C)CO)C[C@H]2C)cc1 | / | / | . | /
O=C(Nc1ccc(F)cc1)Nc1ccccc1F | . | . | 74.4 | .
Cc1cc(C)c(Nc2ncccc2C(=O)O)c(C)c1 | . | . | / | .
O=C(COC(=O)c1ccc(O)cc1O)c1ccc2c(c1)OCO2 | . | . | 63 | .
COc1cccc(C(=O)Nc2cccc(SC)c2)c1 | . | . | 60 | .
CCc1ccc(OCC(=O)Nc2ccc(-c3nc4ccccc4o3)c(O)c2)cc1 | . | . | / | .
CCOc1ccc(S(=O)(=O)Nc2cccc(-c3ccc(N4CCCCCC4)nn3)c2)cc1 | . | . | . | .
O=C(COC(=O)c1ccccc1Cl)NC1CCCCCC1 | . | . | 69.4 | .
CC(C)(C)c1cc(C(=O)NCc2cc(F)cc3c2OCOC3)n(Cc2ccccc2)n1 | . | . | 50.1 | .
O=C(Nc1ccc(N2CCCCC2)c(Cl)c1)c1cccnc1 | . | . | 48.6 | .
c1ccc2c(C3OCC4(CCCCC4)CO3)cccc2c1 | . | . | 45 | .
